{
  "source": "paper PMC6039259",
  "about": "(Nature medicine, 2018)",
  "key": {"[1]": {"assay": "NLY01 accumulation in brain / BBB penetration", "format": "in vivo, mice"}, "[2]": {"tested_on": "human dopaminergic (DA) neurons", "assay": "Direct α-syn PFF toxicity in human DA neurons", "format": "cell-based", "settings": "direct treatment of DA neurons, NLY01 1 µM, human α-syn PFF 5 µg/ml", "outline": "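Viability is read three ways: alamarBlue per kit protocol, LDH activity in culture medium measured spectrophotometrically, and trypan blue counting. For trypan blue, neurons are trypsin-dissociated to single cells and mixed 1:1 with dye. Live and dead cells are counted on an automated cell counter, with three wells per condition.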"}, "[3]": {"tested_on": "primary microglia", "assay": "α-syn PFF-induced activation of primary microglia", "format": "cell-based, mouse", "outline": "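Primary mouse microglia, CD11b-selected from P1 mixed glia, are pretreated with test compound (1 μM), then given α-syn PFF (1 μg/ml). PFF is endotoxin-depleted recombinant mouse α-syn, stirred a week at 37 °C and sonicated. For qPCR, total RNA is normalized to β-actin by 2^−ΔΔCt, with n=3 independent cultures. Cytokines in medium collected 18 hrs post-PFF are measured by mouse cytokine ELISA array.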"}, "[4]": {"tested_on": "α-syn PFF injected C57BL6 mice", "assay": "Intrastriatal α-syn PFF mouse model of sporadic PD", "format": "in vivo"}, "[5]": {"tested_on": "human DA neurons", "assay": "α-syn PFF-ACM toxicity in human DA neurons", "format": "cell-based", "settings": "NLY01 applied to the α-syn PFF treated microglia; alamarBlue, LDH, trypan blue, 5 days"}, "[6]": {"target": "human recombinant GLP-1R (Homo sapiens, UniProt P43220)", "sequence (P43220 24-463)": "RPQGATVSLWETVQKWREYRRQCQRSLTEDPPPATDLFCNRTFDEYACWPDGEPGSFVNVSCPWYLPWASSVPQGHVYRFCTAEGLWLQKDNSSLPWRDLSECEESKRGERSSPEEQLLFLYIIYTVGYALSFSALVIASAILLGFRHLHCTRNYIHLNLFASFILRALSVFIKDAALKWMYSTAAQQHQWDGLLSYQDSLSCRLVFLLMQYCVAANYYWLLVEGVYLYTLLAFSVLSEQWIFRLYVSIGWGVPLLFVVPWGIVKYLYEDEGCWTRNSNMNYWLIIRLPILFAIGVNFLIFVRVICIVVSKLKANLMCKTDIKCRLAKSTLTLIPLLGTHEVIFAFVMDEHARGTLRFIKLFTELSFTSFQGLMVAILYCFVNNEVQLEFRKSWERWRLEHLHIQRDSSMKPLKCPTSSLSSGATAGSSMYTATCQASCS", "assay": "cAMP production in GLP-1R transfected HEK-293/CRE-LUC/GLP1R cells", "format": "cell-based"}, "[7]": {"tested_on": "murine primary cortical cultures", "assay": "α-syn PFF-ACM toxicity in murine primary cortical neurons", "format": "cell-based, mouse", "outline": "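Cortical neurons from E15.5 CD1 embryos are grown in B-27 Neurobasal medium on poly-L-lysine. ACM is made by giving astrocytes 24 h of α-syn PFF-MCM, with or without test compound on the microglia. It is collected with protease inhibitors, concentrated about 50X (10 kDa cutoff) and dosed at 15 μg/ml total protein. Nuclei are stained with Hoechst (7 μM) and PI (2 μM) and counted by computer, relative to control wells.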"}, "[8]": {"tested_on": "primary astrocytes", "assay": "A1 astrocyte induction by α-syn PFF-MCM in primary astrocytes", "format": "cell-based, mouse", "outline": "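Primary microglia and astrocytes come from P1 CD1 mouse whole brains. Mixed glia are grown 13 days, then split by CD11b positive selection: the bound fraction is microglia and the pour-off is astrocytes. Microglia get α-syn PFF with PBS or test compound (1 μM). Their conditioned medium is applied to astrocytes for 24 hrs, and GFAP is measured by immunoblot.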"}, "[9]": {"tested_on": "hA53T α-syn Tg mice", "assay": "hA53T α-synuclein transgenic mouse model", "format": "in vivo"}, "[10]": {"tested_on": "astrocytes of ventral midbrain", "assay": "qPCR of astrocytes from ventral midbrain of α-syn PFF injected mice", "format": "in vivo"}, "[11]": {"settings": "3 mg/kg s.c. twice a week for five months"}},
  "data": [
    {"substance": "His-Gly-Glu-Gly-Thr-Phe-Thr-Ser-Asp-Leu-Ser-Lys-Gln-Met-Glu-Glu-Glu-Ala-Val-Arg-Leu-Phe-Ile-Glu-Trp-Leu-Lys-Asn-Gly-Gly-Pro-Ser-Ser-Gly-Ala-Pro-Pro-Pro-Ser-Cys(PEG50K)-NH2 [NLY01, pegylated [Cys^40]Exendin-4]", "values": [
      {"measurement": "brain levels", "setting": "[1]; ten-month-old hA53T Tg mice, 3 mg/kg", "value": "reaches high brain levels"},
      {"measurement": "blood-brain barrier penetration", "setting": "[1]; wild type (WT) mice", "value": "efficiently penetrates the blood-brain barrier"},
      {"measurement": "protection against α-syn PFF induced cell death (alamarBlue, LDH, trypan blue)", "setting": "[2]", "value": "fails to protect"},
      {"measurement": "uptake of α-syn PFF in microglia", "setting": "[3]", "value": "does not interfere"},
      {"measurement": "α-syn PFF induced C1q and TNFα release into media, western blot", "setting": "[3]; NLY01 1 µM pretreatment", "value": "significantly inhibited"},
      {"measurement": "α-syn PFF induced protein levels of IL-1α, TNFα, IL-1ß, C1q, ELISA", "setting": "[3]; NLY01 1 μM pretreatment, MCM 18 hrs after α-syn PFF", "value": "reduced"},
      {"measurement": "α-syn PFF induced mRNA for Il1a, Il1b, Tnfα, C1qa, Il6, qPCR", "setting": "[3]; NLY01 1 μM pretreatment, α-syn PFF 1 μg/ml", "value": "significantly reduces"},
      {"measurement": "α-syn PFF induced cytokines (IL-1α, TNFα, IL-1ß, IL-6, leptin), ELISA cytokine array", "setting": "[3]; primary microglia, α-syn PFF 1 µg/ml", "value": "reduces"},
      {"measurement": "NF-kB pathway", "setting": "[3]; α-syn PFF-induced NF-kB nuclear translocation and phosphorylation", "value": "inhibits"},
      {"measurement": "Triton X-100 insoluble α-syn and p-α-syn ser129, western blot", "setting": "[4]; [11]", "value": "significantly reduces"},
      {"measurement": "α-syn PFF induced reduction in striatal TH immunoreactivity and striatal TH and DAT protein", "setting": "[4]; [11]", "value": "rescued"},
      {"measurement": "p-α-syn ser129 immunoreactivity in striatum, ventral midbrain and TH neurons", "setting": "[4]; 3 mg/kg s.c. twice a week for five months, from one month after α-syn PFF", "value": "significantly reduces"},
      {"measurement": "α-syn PFF induced loss of TH and Nissl positive neurons in the SNpc", "setting": "[4]; 3 mg/kg s.c. twice a week for five months, n=10", "value": "prevented"},
      {"measurement": "ipsilateral amphetamine induced rotation", "setting": "[4]; 5 mg/kg amphetamine i.p., six months after α-syn PFF", "value": "prevented"},
      {"measurement": "α-syn PFF induced GFAP immunoreactivity and GFAP level in the ventral midbrain", "setting": "[4]; immunohistochemistry and western blot", "value": "blocked"},
      {"measurement": "α-syn PFF induced mRNA for Il1a, Il1b, Tnfα, C1qa, Il6 in ventral midbrain", "setting": "[4]; qPCR, n=4", "value": "blocked"},
      {"measurement": "behavioral deficits in accelerating rotarod test and pole test", "setting": "[4]; six months after α-syn PFF", "value": "significantly reduces the behavioral deficits"},
      {"measurement": "contralateral forepaw touches, cylinder test", "setting": "[4]; six months after α-syn PFF", "value": "restored"},
      {"measurement": "increase in grooming time and reduction in rearing, cylinder test", "setting": "[4]; six months after α-syn PFF", "value": "restored"},
      {"measurement": "Iba-1 immunoreactivity and microglial density in the SNpc", "setting": "[4]; six months post injection", "value": "significantly reduces"},
      {"measurement": "α-syn PFF-ACM induced cell death", "setting": "[5]", "value": "significantly prevents"},
      {"measurement": "biologic activity in vitro relative to Exendin-4", "setting": "[6]", "value": "comparable biologic activity"},
      {"measurement": "α-syn PFF-ACM induced cell death", "setting": "[7]; NLY01 (1 µM) applied to the α-syn PFF treated microglia, Hoechst/PI, 48 hrs", "value": "significantly prevents"},
      {"measurement": "p-α-syn ser129 levels induced by α-syn PFF-ACM", "setting": "[7]; pretreatment of NLY01 in microglia", "value": "significantly reduced"},
      {"measurement": "α-syn PFF-MCM induced GFAP", "setting": "[8]; NLY01 1 μM, 24 hrs, immunoblot", "value": "blocked"},
      {"measurement": "induction of A1 astrocytic specific markers", "setting": "[8]; NLY01 treatment of microglia, but not that of astrocytes", "value": "prevents"},
      {"measurement": "prolongation of lifespan", "setting": "[9]; 3 mg/kg s.c. twice a week from six months of age, n=20", "value": "over 100 days"},
      {"measurement": "p-α-syn ser129 immunoreactivity, aggregated α-syn and ubiquitin immunoreactivity", "setting": "[9]; 3 mg/kg, brainstem", "value": "reduction"},
      {"measurement": "microglial and astrocytic activation (Iba-1, GFAP immunoreactivity)", "setting": "[9]; brainstem", "value": "significantly attenuates"},
      {"measurement": "increase of C3 mRNA", "setting": "[9]; ten-month-old hA53T α-syn Tg mice", "value": "prevented"},
      {"measurement": "α-syn PFF induced A1 astrocyte specific transcripts", "setting": "[10]", "value": "prevented"},
      {"measurement": "induction of C3 mRNA in isolated astrocytes", "setting": "[10]; n=4", "value": "blocks"}
    ]}
  ]
}
